One may read the pIC50 as the negative decadic logarithm of the IC50, by convention in mol/L. A word on the AUC: it is concentration integrated over time. A higher AUC goes with more exposure. What is called CL/F is clearance divided by bioavailability, as obtained after extravascular dosing.

The target of data set [1] is T1, Receptor-interacting serine/threonine-protein kinase 2 (Homo sapiens, UniProt O43353). In words: Inhibition of recombinant human RIPK2 incubated for 2 hr by ADP-Glo assay. The method in brief:
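IC50 values reported as the mean of two or three determinations ± standard deviation.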

A further data set addresses T2, Activin receptor type-1 (Homo sapiens, UniProt Q04771).
T2 sequence (Q04771 whole entry): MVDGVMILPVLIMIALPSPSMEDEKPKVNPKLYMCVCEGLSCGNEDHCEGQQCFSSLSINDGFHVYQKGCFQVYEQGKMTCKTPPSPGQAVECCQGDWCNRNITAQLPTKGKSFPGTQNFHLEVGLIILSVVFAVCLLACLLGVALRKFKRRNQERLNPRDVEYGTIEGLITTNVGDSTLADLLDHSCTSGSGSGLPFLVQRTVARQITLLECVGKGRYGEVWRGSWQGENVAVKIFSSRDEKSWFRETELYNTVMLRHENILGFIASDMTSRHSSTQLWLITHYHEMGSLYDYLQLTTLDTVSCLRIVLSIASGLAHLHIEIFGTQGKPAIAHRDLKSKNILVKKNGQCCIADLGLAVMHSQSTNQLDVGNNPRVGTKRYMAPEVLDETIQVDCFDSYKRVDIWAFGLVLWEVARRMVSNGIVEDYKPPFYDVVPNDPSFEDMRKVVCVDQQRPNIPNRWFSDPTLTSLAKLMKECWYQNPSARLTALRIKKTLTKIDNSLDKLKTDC
In words: Inhibition of human ALK2 using casein as substrate in presence of 10 uM [gamma33P] ATP by kinase assay.

Data set [2] has as its target T1, Receptor-interacting serine/threonine-protein kinase 2. As to the kind of experiment: Inhibition of recombinant human RIPK2 at 10 uM incubated for 2 hr by ADP-Glo assay.
Data set [3] in a line: Aqueous solubility of compound in PBS buffer at pH 7.4. The data set is classed as physicochemical. The gist of the method:
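Solubility measured in PBS buffer at pH 7.4.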

The nature of data set [4]: Permeability of the compound by PAMPA. The data set is classed as ADME. On the technique in general: The PAMPA barrier holds no transporters, so it reflects passive diffusion.
Data set [5] can be described thus: Stability in mouse liver microsomes assessed as half life. It counts as ADME, Microsome.
Data set [6] is described as follows: Stability in mouse liver microsomes assessed as intrinsic clearance. It counts as ADME, Microsome.
Data set [7] can be described thus: AUC in C57BL/6 mouse at 10 mg/kg, ip by LC-MS/MS analysis. The note with it: in vivo. The data set is classed as ADME, organism-based. More on the design: dose 10 mg/kg. The method in brief: (§1)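 Single 10 mg/kg intraperitoneal dose formulated in 6% Captisol in water, given to 8-week-old female C57BL/6 mice, n = 5 mice per group; plasma concentrations followed over time to derive PK parameters.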

Data set [8] is described as follows: Clearance in C57BL/6 mouse at 10 mg/kg, ip by LC-MS/MS analysis. It counts as ADME, organism-based. Conditions: in vivo. The gist of the method: as §1
For data set [9], the target named is T3, Activin receptor type-1 (Homo sapiens) (UniProt Q04771).
T3 sequence (whole entry): T2 sequence (Q04771 whole entry)
As to the kind of experiment: Inhibition of human ALK2 using casein as substrate at 10 uM in presence of 10 uM [gamma33P] ATP by kinase assay.

The target in data set [10] is Nucleotide-binding oligomerization domain-containing protein 2 (Homo sapiens) (UniProt Q9HC29). As to the kind of experiment: Inhibition of human NOD2 expressed in HEK293 cells coexpressing NFkappaB-SEAP reporter at 10 uM measured after 7 to 9 hrs by HEKBIue reporter assay. It counts as cell-based. Conditions: time 7-9 hrs. (Reporter assays use an easily measured gene product as a stand-in for the process of interest.)

pIC50: −log10 of the molar value. The source made the active and inactive calls. The rule behind the calls is not given here. Bounds are passed on as bounds.

Nucleotide-binding oligomerization domain-containing protein 2 (Homo sapiens), sequence (Q9HC29 whole entry, the tested form may be a part): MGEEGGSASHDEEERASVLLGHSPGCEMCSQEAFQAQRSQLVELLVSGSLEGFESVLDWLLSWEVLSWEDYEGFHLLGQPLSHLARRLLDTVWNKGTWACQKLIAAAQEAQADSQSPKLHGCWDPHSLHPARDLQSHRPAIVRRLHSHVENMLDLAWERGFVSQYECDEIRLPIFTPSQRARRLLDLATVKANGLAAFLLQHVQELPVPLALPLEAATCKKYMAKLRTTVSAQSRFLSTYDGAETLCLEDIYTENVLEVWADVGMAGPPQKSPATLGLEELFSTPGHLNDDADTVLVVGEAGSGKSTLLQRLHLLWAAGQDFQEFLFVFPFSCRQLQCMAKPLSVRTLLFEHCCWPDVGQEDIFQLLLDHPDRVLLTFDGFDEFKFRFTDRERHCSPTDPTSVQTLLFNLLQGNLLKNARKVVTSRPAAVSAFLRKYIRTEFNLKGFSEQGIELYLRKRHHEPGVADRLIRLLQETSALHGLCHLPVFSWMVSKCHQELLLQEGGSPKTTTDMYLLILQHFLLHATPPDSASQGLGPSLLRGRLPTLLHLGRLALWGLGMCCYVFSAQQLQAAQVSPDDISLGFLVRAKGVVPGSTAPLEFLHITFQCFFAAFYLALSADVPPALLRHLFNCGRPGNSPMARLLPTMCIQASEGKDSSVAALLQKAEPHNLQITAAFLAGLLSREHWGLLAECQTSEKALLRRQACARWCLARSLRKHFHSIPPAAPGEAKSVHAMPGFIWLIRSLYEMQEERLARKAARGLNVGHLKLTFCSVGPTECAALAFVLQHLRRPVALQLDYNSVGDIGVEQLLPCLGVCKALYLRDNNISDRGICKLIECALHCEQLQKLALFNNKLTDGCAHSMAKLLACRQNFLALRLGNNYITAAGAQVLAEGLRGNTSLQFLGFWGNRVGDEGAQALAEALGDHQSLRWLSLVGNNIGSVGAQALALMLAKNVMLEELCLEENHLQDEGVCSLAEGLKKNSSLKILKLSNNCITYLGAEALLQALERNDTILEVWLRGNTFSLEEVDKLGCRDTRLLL
T1 sequence (O43353 whole entry): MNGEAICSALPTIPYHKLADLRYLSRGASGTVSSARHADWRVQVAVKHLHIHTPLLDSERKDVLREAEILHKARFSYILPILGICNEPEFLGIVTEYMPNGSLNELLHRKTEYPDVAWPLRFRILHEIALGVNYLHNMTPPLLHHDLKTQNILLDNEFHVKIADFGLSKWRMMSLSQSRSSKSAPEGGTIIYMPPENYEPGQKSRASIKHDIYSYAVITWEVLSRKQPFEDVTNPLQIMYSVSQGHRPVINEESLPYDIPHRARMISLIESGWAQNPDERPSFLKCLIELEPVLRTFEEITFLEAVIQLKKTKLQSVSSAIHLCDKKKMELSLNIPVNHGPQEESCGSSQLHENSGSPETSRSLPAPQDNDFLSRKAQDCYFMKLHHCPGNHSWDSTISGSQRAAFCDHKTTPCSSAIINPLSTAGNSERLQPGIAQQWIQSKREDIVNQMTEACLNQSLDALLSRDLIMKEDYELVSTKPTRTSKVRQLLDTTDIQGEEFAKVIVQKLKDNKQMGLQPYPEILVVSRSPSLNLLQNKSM

As to `CCCS(=O)(=O)Nc1cc(-c2cc(-c3ccc(N4CCNCC4)cc3)cnc2N)ccc1C`, the negative-log IC50 (pIC50) in [1] is 6.99; on Activin receptor type-1, 5.67.
`CCCS(=O)(=O)Nc1cc(-c2cc(-c3ccc(N4CCNCC4)cc3)cnc2N)ccc1O`: the pIC50 at Activin receptor type-1 was 6.41.
For `CCCS(=O)(=O)Nc1cc(-c2cc(-c3ccc(N4CCNCC4)cc3)cnc2N)cc(OC)c1C`, the pIC50 on Activin receptor type-1 is 6.45. Further, in data set [2], the inhibition result was “inactive”.
As to `CCCS(=O)(=O)NCc1cc(-c2cc(-c3ccc(N4CCNCC4)cc3)cnc2N)ccc1OC`, the pIC50 in [1] was 7.00; at Activin receptor type-1, 6.84.
Take `CCCS(=O)(=O)Nc1cc(-c2cc(-c3ccc(N4CCNCC4)cc3)cnc2N)cc(F)c1OC`: the negative logarithm of the IC50 (pIC50) in [1] was 7.80; at Activin receptor type-1, 6.46. Moreover, in data set [3], the solubility result is “>= 100 uM”. Also, in [4], the permeability is on record as 2.9 10^-6 cm/s. Further, the t1/2 in [5] is recorded as 25.6 min. The CLint in data set [6] was determined as 27 µL/min/mg. Also, the AUC in data set [7] is 2920 ng·h/mL. For the same compound, the apparent clearance (CL/F) in data set [8] amounted to 59.7 mL/min/kg.
With `CCCS(=O)(=O)Nc1cc(-c2cc(-c3ccc(S(C)(=O)=O)cc3)cnc2N)ccc1OC`, the pIC50 in data set [1] is 6.58. Also, the inhibition entry in [9] and in data set [10] was “inactive” in each case.
With `CCCS(=O)(=O)Nc1cc(-c2cc(-c3ccc(N4CCNCC4)cc3)cnc2N)cc(OCC)c1OC`, the inhibition result in [2], in data set [9] and in [10] was “inactive” throughout.
For the compound `CC(C)Oc1cc(NS(=O)(=O)C(C)C)cc(-c2cc(-c3ccc(N4CCNCC4)cc3)cnc2N)c1`, the pIC50 in data set [1] was 7.74. In addition, in [9], the inhibition entry was “inactive”.
Take `CCCS(=O)(=O)Nc1cc(-c2cc(-c3ccccc3S(C)(=O)=O)cnc2N)ccc1OC`: the inhibition result in data set [2], in [9] and in data set [10] was “inactive” each time.
Turning to `CCS(=O)(=O)Nc1cc(OC)cc(-c2cc(-c3ccc(N4CCNCC4)cc3)cnc2C)c1`, the values for the negative logarithm of the IC50 (pIC50) (in data set [1]; on Activin receptor type-1) were 6.90 and 7.07, respectively.
In the same order, the values of `CCOc1cc(NS(=O)(=O)C(C)C)cc(-c2cc(-c3ccc(N4CCNCC4)cc3)cnc2N)c1` are 7.68 and 6.52.
Consider `CCCS(=O)(=O)Nc1cc(-c2cc(-c3ccc(N4CCNCC4)cc3)cnc2N)ccc1OC`, for which the negative-log IC50 (pIC50) in data set [1] is 7.49; on Activin receptor type-1, 5.45.
Regarding `CCCS(=O)(=O)N1CCc2ccc(-c3cc(-c4ccc(N5CCNCC5)cc4)cnc3N)cc21`, the pIC50 in data set [1] was 6.73. Besides, the inhibition result in [9] was “inactive”.
Regarding `CCCS(=O)(=O)Nc1cc(-c2cc(-c3ccc(N4CCNCC4)cc3)cnc2N)cc(Cl)c1OC`, the results for the pIC50 (in data set [1]; on Activin receptor type-1) were 7.68 and 6.69, respectively.
As for `CCCS(=O)(=O)Nc1cc(-c2cc(-c3ccc(N4CCNCC4)cc3)cnc2C)cc(F)c1OC`, the inhibition entry in data set [9] was “inactive”.
As to `CCCS(=O)(=O)Nc1cc(OC)cc(-c2cc(-c3ccc(N4CCNCC4)cc3)cnc2C)c1`, the negative-log IC50 (pIC50) in [1] is 6.79; at Activin receptor type-1 it was 6.97.
With `CCCS(=O)(=O)Nc1cc(-c2cc(-c3cccc(S(C)(=O)=O)c3)cnc2N)ccc1OC`, the negative-log IC50 (pIC50) in [1] was 6.99. In data set [9], the inhibition entry was “inactive”.
On to `CCCS(=O)(=O)Nc1cc(-c2cc(-c3ccc(N4CCNCC4)cc3)cnc2N)cc(C)c1OC`, for which the negative logarithm of the IC50 (pIC50) in data set [1] is 7.39; at Activin receptor type-1, 6.40.
`CCCS(=O)(=O)Nc1cc(OC)cc(-c2cc(-c3ccc(N4CCNCC4)cc3)cnc2N)c1`: the pIC50 in [1] was 7.85; at Activin receptor type-1 it was 8.05.
As to `COc1cc(NS(=O)(=O)C(C)C)cc(-c2cc(-c3ccc(N4CCNCC4)cc3)cnc2N)c1`, the pIC50 in data set [1] is 7.89; at Activin receptor type-1, 7.96.
With `CCCS(=O)(=O)N1CCOc2ccc(-c3cc(-c4ccc(N5CCNCC5)cc4)cnc3N)cc21`, in [1], the negative-log IC50 (pIC50) is 7.11. Further, the inhibition result in data set [9] is “inactive”.
On to `COc1cc(-c2cc(-c3ccc(N4CCNCC4)cc3)cnc2N)cc(F)c1OC`, for which the negative-log IC50 (pIC50) on Activin receptor type-1 is 7.54.
On to `CCCS(=O)(=O)Nc1cc(-c2cncc(-c3ccc(N4CCNCC4)cc3)c2)cc(F)c1OC`, for which, in [1], the negative logarithm of the IC50 (pIC50) is 7.57.
For `COc1cc(-c2cc(-c3ccc(N4CCNCC4)cc3)cnc2C)cc(OC)c1OC`, the pIC50 in [1] was 7.00. For the same compound, in data set [10], the inhibition entry was “inactive”.
With `COc1cc(NS(C)(=O)=O)cc(-c2cc(-c3ccc(N4CCNCC4)cc3)cnc2N)c1`, the negative-log IC50 (pIC50) in data set [1] was 7.29; at Activin receptor type-1, 8.30.
Regarding `COc1cc(NS(=O)(=O)C(C)C)cc(-c2cc(-c3ccc(N4CCNCC4)cc3)cnc2C)c1`, the negative-log IC50 (pIC50) in data set [1] is 7.12; on Activin receptor type-1, 6.62.
Regarding `COc1cc(NS(C)(=O)=O)cc(-c2cc(-c3ccc(N4CCNCC4)cc3)cnc2C)c1`, the results for the negative-log IC50 (pIC50) (in data set [1]; on Activin receptor type-1) were 6.53 and 7.51, respectively.
As for `CCCS(=O)(=O)Nc1ccc(-c2cc(-c3ccc(N4CCNCC4)cc3)cnc2C)cc1OC`, the inhibition result in data set [2] and in [9] was “inactive” throughout.
Turning to `CCCS(=O)(=O)Nc1cc(-c2cc(-c3cccc(N4CCNCC4)c3)cnc2N)cc(F)c1OC`, the negative logarithm of the IC50 (pIC50) was 7.96 in [1] and 6.28 on Activin receptor type-1.
Turning to `CCCS(=O)(=O)Nc1cc(-c2cc(-c3ccc(N4CCNCC4)cc3)cnc2N)cc(OC)c1OC`, the negative logarithm of the IC50 (pIC50) at Activin receptor type-1 is 7.24.
As to `COc1cc(NS(=O)(=O)c2ccccc2)cc(-c2cc(-c3ccc(N4CCNCC4)cc3)cnc2N)c1`, the pIC50 in data set [1] is 7.64; at Activin receptor type-1, 8.30.
For the compound `CCCS(=O)(=O)Nc1cc(-c2cc(-c3ccc(N4CCNCC4)cc3)cnc2N)cc2c1OCCO2`, the negative logarithm of the IC50 (pIC50) in [1] was 6.28. Moreover, the inhibition result in data set [9] was “inactive”.

For the origin of these results see ChEMBL document CHEMBL4765350, “Receptor-interacting protein kinase 2 (RIPK2) and nucleotide-binding oligomerization domain (NOD) cell signaling inhibitors based on a 3,5-diphenyl-2-aminopyridine scaffold” (Eur J Med Chem, 2020).
